Experimental data as given in the EternaBench riboswitch data.

Tested on: MS2 coat protein
Experiment: apparent Kd, MS2 coat protein; higher = weaker binding; RNA-MaP array; FMN 200 µM where present
In short: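 On Illumina sequencing-chip clusters, designs were transcribed by stalled E. coli RNA polymerase and titrated with SNAP-549-labelled MS2 coat protein (0.7 or 1.5 nM, doubling to 3 µM), without and then with constant ligand, in 100 mM Tris-HCl pH 7.5, 80 mM KCl, 4 mM MgCl2, BSA, DTT, yeast tRNA and Tween-20. Apparent Kd is the median of filtered per-cluster curve fits to green signal normalised to red-channel RNA signal and control-cluster median Fmax.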

[1] = designed as: ON switch for flavin mononucleotide, no ligand
[2] = ligand present: flavin mononucleotide, designed as: ON switch for flavin mononucleotide
[3] = designed as: OFF switch for flavin mononucleotide, no ligand
[4] = ligand present: flavin mononucleotide, designed as: OFF switch for flavin mononucleotide

Row | Sequence | apparent Kd [1] | apparent Kd [2] | apparent Kd [3] | apparent Kd [4]
1 | UUGGAGUACGUAGGAUAUGUAGGAUUUUCCUACAUGAGGAUCACCCAUGUUAGCAUGGAAGAAGGACAGAAGGACGUGCUCCAU | 1040 nM | 78.1 nM |  | 
2 | UCGGCGCGAGGAUAUGCGGCUGGUGCUUCGGGCUCUGGCGUACAUGAGGAUCACCCAUGUAGAAGGCGCGCCGC |  |  | 13.1 nM | 14.3 nM
3 | CCGGAACAUGAGGAUCACCCAUGUGAGGAUAUCGUACGUUCGUCGAUAGACGAUCGUACGAGAAGGCACGCCGG |  |  | 18.2 nM | 17.3 nM
4 | CGCACUAUACAUGAGGAUCACCCAUGUUAAUAUGAGGUAGUCAGAAGGCAUUGUAUGAGAUAUUAUGAGGAUAUGAUUAGUGCG | 226 nM | 41.4 nM |  | 
5 | UACCUGAGGCAAAGCUUUAGGUAUACAUGAGGAUCACCCAUGUAGGAUAUGGUAGGCCUUGCUUACCAGAAGGACAUGUUAAUU |  |  | 23.5 nM | 76.1 nM
6 | GAAAACAUAGGAUAUACAUGAGGAUCACCCAUGUUAAAAUAAAGAAAGGGAGAAAUAAGUAGAAGGAUGAAAAA |  |  | 33.8 nM | 34.2 nM
7 | AUUUAUUUACAGAAGGAGUAUGAUAAUGUUUUACUAGGAUAUGUAUACAUGAGGAUCACCCAUGUUAUUAUAGGUUUUUUAUGU |  |  | 10.3 nM | 7.08 nM
8 | AAAACGGUAGGAUAUACAUGAGGAUCACCCAUGUUAAAUUUAAAAAUAAAAUUAAAAUGUAGAAGGACCAAAAA |  |  | 32 nM | 32.3 nM
9 | GGCUGCGUUGUGAAGGAUAUCCGCGUCUGGACAUGAGGAUCACCCAUGUAUGCUUGGAUCGUGCCGGAGAAGGUCACGAAUGAUU | 34.5 nM | 15.9 nM |  | 
10 | AAAAAAAAAGUAUAGGAUAUCCGAGUGGUAACAUGAGGAUCACCCAUGUGAAGAAAGGAAGAUGAGGAGAAGGAUACAAAAAAAAA | 125 nM | 48.5 nM |  | 
11 | GGCAGACAUGAGGAUCACCCAUGUCAGGAUAUGUGGCGAUCGUCGAUAGACGAUAGCCACAGAAGGGACAUGCC |  |  | 23.9 nM | 39.5 nM
12 | GGACGUCACAUCUACAUGAGGAUCACCCAUGUCGAAAGACAUGAGGAUAUGCAUCCUAAUUGGAUGCAGAAGGCAUGGACGUCC | 667 nM | 69.7 nM |  | 
13 | UUGGACGUCGUAGGAUAUGUAGGAUAUUCCUACAUGAGGAUCACCCAUGUUGACAUGGAAGCAGGACAGAAGGACGAUGUCCAU | 578 nM | 14.3 nM |  | 
14 | UUGGACGUCGUAGGAUAUGUAGGAUAUUCCUACAUGAGGAUCACCCAUGUUGACAUGGUAGAAGGACAGAAGGACGAUGUCCAU | 423 nM | 53.4 nM |  | 
15 | UGGUACUAGGGAGGAUAUGGGAGGAUACAUGAGGAUCACCCAUGUUUAAGAAUGCCGAGAGGCAACUAGAAGGCCCUAGUACCU | 919 nM | 63.7 nM |  | 
16 | CUGCCGUAGGAGAAGGACGGCGGGUUAUUUUUGUACAUGAGGAUCACCCAUGUAGGAUAUCCUACGUCAGGCAACCUACUACAG |  |  | 7.26 nM | 10.2 nM
17 | AGUAACAGAGGAUAUACUGUUUUAUGUAUUUAUUAUUUUAAACAUGAGGAUCACCCAUGUAGAAGGCUGAAUAA |  |  | 20.6 nM | 20.3 nM
18 | GUAGCUAUCGCAGGAUAUCCUCAGCGGAAACGCACAUGAGGAUCACCCAUGUAAAUAAAUAAUUUGGAGAAGGGCGAUAGCUAC | 323 nM | 26.8 nM |  | 
19 | UGUGUGUGGCAGGAUAUGCCGGUCGUAGGACGGGUAGAAGGGUCUACAUGAGGAUCACCCAUGUGGCCGGUUGG |  |  | 19.2 nM | 18.5 nM

Row | Sequence | apparent Kd [1] | apparent Kd [2] | apparent Kd [3] | apparent Kd [4]
20 | CCAUUUCUGUAAGGAUAUAUAAACAUGACGAUACAUGAGGAUCACCCAUGUGUAGAAGGUACAAAUACAUAUAAUGCAAUGUUC |  |  | 14.8 nM | 13 nM
21 | GCGGAACAUGAGGAUCACCCAUGUAUCCCAAAUAUGGACUCACAGGAUAUCCCGAGUUUCCAGUGGGAGAAGGGUGACUCCAGA | 21.7 nM | 11.1 nM |  | 
22 | GUUAGCGCAGGAUAUACAUGAGGAUCACCCAUGUCCUCAUGCGUUAAAGAGGUGAUCCGUAGAAGGGUGUAAAC |  |  | 180 nM | 250 nM
23 | UCCUUGUCCUGAGGAUAUCCGUGGUUACCGAAAGGAGAAGGCAGGACAUGAGGAUCACCCAUGUACCCAGAAAACGUGCAGAGU |  |  | 125 nM | 381 nM
24 | GGUUGUCAUAGUCAUCCUUUCCGUACAUGAGGAUCACCCAUGUAGGAUAUGCUGCUCUCGGUGUGGCAGAAGGGCGUGUGUCUU |  |  | 17.8 nM | 18.9 nM
25 | UAAGUCGGAAGAUAAUAAUGAAUACAUGAGGAUCACCCAUGUAAGGAUAUGCAGUGGAAUACACUGCAGAAGGUACAUACCGAC |  |  | 16.1 nM | 21.4 nM
26 | UGCCCAAAUGGGCCGUGGCAGCGUGAGGAUAUGGGUUGGAUACAUGAGGAUCACCCAUGUUCCUCCUAGAAGGCACUUGUAACC | 183 nM | 41.5 nM |  | 
27 | UGUGCGUUGAUCUUCGAUCGUUGUACAUGAGGAUCACCCAUGUAGGAUAUUCUAAGACGCAGAUAGGAGAAGGACAUUGGUUUU |  |  | 10.1 nM | 17.6 nM
28 | GAGCACUGAUAAUAAUGUAGAAAUACAUGAGGAUCACCCAUGUAGGAUAUCGUCAGGAAUACUGACGAGAAGGACAUACAGUGC |  |  | 15.7 nM | 25.5 nM
29 | GAUAGGACAGAGAAGGACAUAGCUAGAGAUACUAGCAUAAGAACCUUCACAUGAGGAUCACCCAUGUAGGAUAUCUGUCCUAUC |  |  | 3.74 nM | 4.85 nM
30 | AUCAUGUGAGGAUAUGUGAUCAACCUUCUAUAUAGAUGAUGACAGAAGGCACAUGAGGAUCACCCAUGUAGAUC |  |  | 90.7 nM | 21.8 nM
31 | GUGUACAGAGGAUAUACUUGAAUCUAGCGAAGCUAGGUUCGACAUGAGGAUCACCCAUGUAGAAGGCUGUACAC |  |  | 12.7 nM | 17.4 nM
32 | ACAUGAGGAUCACCCAUGUUAAAUUAGGAUAUAUGACUGCACAUGAGGUUCACCCAUGUUCUACCGUAGAAGGGAUAAAUAAUU | 52.6 nM | 59.4 nM |  | 
33 | UGUUGUAUUACAGGAUAUCUAUUAGUUUUAUUUAGAGAAGGGUAUUCACAUGAGGAUCACCCAUGUAUAUACGAGGAAGUUGUG | 57.8 nM | 60.3 nM |  | 
34 | UUUAAGAAUGAAGGAUAUCUAAAAGUAAUCUUAAGAGAAGGUCAAUAGAACAUGAGGAUCACCCAUGUUAGAAUAGAUGGGUUU |  |  | 96.7 nM | 110 nM
35 | AAAUCAGCAGGAUAUGCGAUGUUAUGCUAGAUAGCGGGACCACAUGAGGAUCACCCAUGUAGAAGGGCUAGAUA |  |  | 34.9 nM | 16.8 nM
36 | AUCUUGUAAGGAUAUCUUACAAGUGACUUCGGUCACAGUUAAGAGAAGGUACAUGAGGAUCACCCAUGUAUAAC |  |  | 26.4 nM | 23 nM
37 | UAAAAGACUAGUAUGGUAACCUUCACAUGAGGAUCACCCAUGUAGGAUAUGAGCAGAAAAUCUGCUCAGAAGGACAUGCUAGUC |  |  | 3.73 nM | 4.25 nM
38 | UGUUUGCGGCAGGAUAUCCAUCCGCGGUGUGGUGGAGAAGGGCUGACAUGAGGAUCACCCAUGUGCGUCCUGUA |  |  | 19.4 nM | 27.5 nM

Row | Sequence | apparent Kd [1] | apparent Kd [2] | apparent Kd [3] | apparent Kd [4]
39 | AGUGUGGGAGGAUAUACAUGAGGAUCACCCAUGUGAGUUGGCUCACAUGCUACGCUUCGUAGAAGGCCCAAAGA |  |  | 88.8 nM | 290 nM
40 | CGGUGACGUGUAGGAUAUGGCGCUGGGUUUUGGCCAGAAGGACAUGAGGAUCACCCAUGUGGUAGAGGGCUGGCGGCCGCCCGU |  |  |  | 108 nM
41 | GGUGGUCUUGUGAGGAUAUGGUUGGAUGCAUAUGAUCAGAAGGCACAUGAGGAUCACCCAUGUGGAAUACCACU |  |  | 37.3 nM | 234 nM
42 | AGAUGGCGAGGAUAUACAUGAGGAUCACCCAUGUGAAGAUAAAUAGUGAGGAAGAAAAGUAGAAGGCGCUGUCA |  |  | 77.5 nM | 447 nM
43 | GGUAAACAUGAGGAUCACCCAUGUAAUAAUAUGGGAGGAUAUGGGAAUUAAUUAAUUAAACCAGAAGGCCUAAUUG | 216 nM | 25.6 nM |  | 
44 | UAAUAGUGUGUUAGGAUAUGCUGGUCGAAAGAUCAGCAGAAGGAACAUGAGGAUCACCCAUGUAGAGUAUUUUA |  |  | 21.3 nM | 62.4 nM
45 | AAGUGCUAAGGAUAUAUAUGGAUAUACAUUUAUGUAGAACUACAUGAGGAUCACCCAUGUAGAAGGUAGCAAUA |  |  | 25.3 nM | 42.3 nM
46 | AUUUUAAUGUCAGGAUAUAUUAGUUUUUACAUAGUAGAAGGGAUAAUUAUACUCAUGUACAUGAGGAUCACCCAUGUUAAAUAU | 139 nM | 44.5 nM |  | 
47 | CCGAUUAGCACAGGAUAUGGGAAUUCGUAGUUUCCAGAAGGGUGAGCCAAUACAUGAGGAUCACCCAUGUGCGGUAGGUCGGGA | 30.5 nM | 80 nM |  | 
48 | AAGAAACAUGAGGAUCACCCAUGUGAGGAUAUGCAAGAAAGAAAGAAAGAAAGAAGAAGCAGAAGGCACAAAGG |  |  | 25.8 nM | 49.7 nM
49 | GCGGCUAGUGCAGGAUAUCGGCGCGUGUAGCGCCGAGAAGGGCACAUGAGGAUCACCCAUGUGAUCAAUCAAUGCUAAUGCCGC |  |  | 7.38 nM | 25.4 nM
50 | CGGGCGCGAGGAUAUACAUGAGGAUCACCCAUGUAGUGGGUUUGUUUCGGGCUUGCGUGUAGAAGGUGUGUUUG |  |  | 217 nM | 172 nM
51 | GGUUGACAUGAGGAUCACCCAUGUGAGGAUAUCGGCUGGUACGUGUUGGCUGGCAUCUCGAGAAGGCACAUAGG |  |  | 170 nM | 58.4 nM
52 | CUUCUGUCAGGAUAUGCGAAUCACCACUGGGUCAGUGGUGAGCAGAAGGGACAUGAGGAUCACCCAUGUAAAGU |  |  | 36.3 nM | 169 nM
53 | AAUAAGCUAGGAUAUACAUGAGGAUCACCCAUGUGAGGGCACGGCCGGCGCGGGCCCGGUAGAAGGAGUCAUAA |  |  | 28.6 nM | 23.6 nM
54 | AAAAAGGGAGGAUAUACAUGAGUAGAUCGUGUAAAAAAAAUACAUGAGGAUCACCCAUGUAGAAGGCCCAAAAA |  |  | 231 nM | 88.2 nM
55 | AAUUAUAUGUAGAAGGUACAGACUUAUGAGUAGUAAGGAUAUACAAAAUUAUUAAUUCUCAAGUUACAUGAGGAUCACCCAUGU | 11.6 nM | 8.33 nM |  | 
56 | CUACGGGACGGAGAUCGUGGUGAAGUAGAAGGGUGAGAUGACAUGAGGAUCACCCAUGUAGUAGCGCAGGAUAUACGGCACCGG | 388 nM | 103 nM |  | 
